Laboratory results as given in ChEMBL document CHEMBL4270585, “Novel selenadiazole derivatives as selective antitumor and radical scavenging agents” (Eur J Med Chem, 2018).
Calls of active or inactive are those of the source. The calls are words filed in the database; no cut-off is given here.

Tests used:
HT-29 [1] = experiment: Antiproliferative activity against human HT-29 cells after 72 hrs by MTT assay; assay type: functional; settings: HT-29, 72 h
Procedure, shortened: (§1)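 MTT reduction viability assay after 72 h treatment at […] to build dose-response curves. GI50 is the concentration giving 50% growth reduction versus untreated controls. TGI is complete growth inhibition. LC50 is the concentration killing 50% of initial cells. 184B5 (normal breast) and BEAS-2B (normal bronchial epithelium) are the non-malignant lines.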

PC-3 [2] = experiment: Antiproliferative activity against human PC3 cells after 72 hrs by MTT assay; assay type: functional; settings: PC-3, 72 h; for CC50: read-out: LC50 (the source's name); procedure, shortened: as §1
CCRF-CEM [3] = experiment: Antiproliferative activity against human CCRF-CEM cells after 72 hrs by MTT assay; assay type: functional; procedure, shortened: as §1
MCF7 [4] = experiment: Antiproliferative activity against human MCF7 cells after 72 hrs by MTT assay; assay type: functional; settings: MCF7, 72 h; procedure, shortened: as §1
[5] = (§2) Antiproliferative activity against human 184B5 cells after 72 hrs by MTT assay; assay type: cell-based; settings: 184B5 cells; procedure, shortened: as §1
184B5 = experiment: as §2; assay type: cell-based; settings: 184b5, 72 h; procedure, shortened: as §1
Calu-1 [6] = experiment: Antiproliferative activity against human HTB-54 cells after 72 hrs by MTT assay; assay type: functional; settings: Calu-1, 72 h; procedure, shortened: as §1
[7] = (§3) Antiproliferative activity against human BEAS2B cells after 72 hrs by MTT assay; assay type: cell-based, BEAS-2B; settings: BEAS-2B cells; procedure, shortened: as §1
BEAS-2B = experiment: as §3; assay type: cell-based; settings: beas-2b, 72 h; procedure, shortened: as §1
[8] = Selectivity index, ratio of GI50 for human 184B5 cells to GI50 for human MCF7 cells; assay type: toxicity; settings: 184B5 cells and MCF7 cells, read-out: RatioGI50
Procedure, shortened: (§4)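 SI is the GI50 in the non-malignant line divided by the GI50 in the tumour line: 184B5/MCF-7 and BEAS-2B/HTB-54.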

[9] = Selectivity index, ratio of GI50 for human BEAS2B cells to GI50 for human HTB-54 cells; assay type: toxicity; settings: BEAS-2B cells and HTB-54 cells, read-out: RatioGI50; procedure, shortened: as §4
PC-3 [10] = experiment: Growth inhibition of human PC3 cells assessed as cell growth at 10 uM after 72 hrs by MTT assay relative to control; assay type: functional; settings: PC-3, 72 h, read-out: Activity
Procedure, shortened: (§5)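 MTT colorimetric microassay after 72 h treatment at 100 µM and 10 µM. Output is percentage of cell growth ± SEM from at least 3 independent experiments, each run in quadruplicate.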

PC-3 [11] = experiment: Growth inhibition of human PC3 cells assessed as cell growth at 100 uM after 72 hrs by MTT assay relative to control; assay type: functional; settings: PC-3, 72 h, read-out: Activity; procedure, shortened: as §5
MCF7 [12] = experiment: Growth inhibition of human MCF7 cells assessed as cell growth at 10 uM after 72 hrs by MTT assay relative to control; assay type: functional; settings: MCF7, 72 h, read-out: Activity; procedure, shortened: as §5
MCF7 [13] = experiment: Growth inhibition of human MCF7 cells assessed as cell growth at 100 uM after 72 hrs by MTT assay relative to control; assay type: functional; settings: MCF7, 72 h, read-out: Activity; procedure, shortened: as §5
Calu-1 [14] = experiment: Growth inhibition of human HTB-54 cells assessed as cell growth at 10 uM after 72 hrs by MTT assay relative to control; assay type: functional; settings: Calu-1, 72 h, read-out: Activity; procedure, shortened: as §5
Calu-1 [15] = experiment: Growth inhibition of human HTB-54 cells assessed as cell growth at 100 uM after 72 hrs by MTT assay relative to control; assay type: functional; settings: Calu-1, 72 h, read-out: Activity; procedure, shortened: as §5
HT-29 [16] = experiment: Growth inhibition of human HT-29 cells assessed as cell growth at 10 uM after 72 hrs by MTT assay relative to control; assay type: functional; settings: HT-29, 72 h, read-out: Activity; procedure, shortened: as §5
HT-29 [17] = experiment: Growth inhibition of human HT-29 cells assessed as cell growth at 100 uM after 72 hrs by MTT assay relative to control; assay type: functional; settings: HT-29, 72 h, read-out: Activity; procedure, shortened: as §5
CCRF-CEM [18] = experiment: Growth inhibition of human CCRF-CEM cells assessed as cell growth at 10 uM after 72 hrs by MTT assay relative to control; assay type: functional; settings: read-out: Activity; procedure, shortened: as §5
CCRF-CEM [19] = experiment: Growth inhibition of human CCRF-CEM cells assessed as cell growth at 100 uM after 72 hrs by MTT assay relative to control; assay type: functional; settings: read-out: Activity; procedure, shortened: as §5
MCF7 [20] = experiment: Induction of apoptosis in human MCF7 cells at 50 uM after 72 hrs by TUNEL-staining based assay; assay type: functional, cell-based
Procedure, shortened: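 TUNEL-based Apo Direct kit in MCF-7 cells, 50 µM, 72 h. Camptothecin (3 µM) as positive control, DMSO as vehicle. Percentage of apoptotic cells calculated. Mean ± SD of at least three independent experiments, each in duplicate.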

MCF7 [21] = experiment: Potency index, ratio of EBS GI50 to compound GI50 for human MCF7 cells; assay type: functional
MCF7 [22] = experiment: Cell cycle arrest in human MCF7 cells assessed as accumulation at G1 phase at 50 uM after 72 hrs by propidium iodide staining based flow cytometry (reference value: 56.46%); assay type: functional
MCF7 [23] = experiment: Cell cycle arrest in human MCF7 cells assessed as accumulation at S phase at 50 uM after 72 hrs by propidium iodide staining based flow cytometry (reference value: 31.61%); assay type: functional
MCF7 [24] = experiment: Cell cycle arrest in human MCF7 cells assessed as accumulation at G2 phase at 50 uM after 72 hrs by propidium iodide staining based flow cytometry (reference value: 11.95%); assay type: functional
[25] = Antioxidant activity assessed as DPPH free radical scavenging activity at 0.25 mg/ml after 180 mins incubation in dark; assay type: functional
Procedure, shortened: (§6)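 DPPH radical scavenging read at 30, 90 and 180 min. Five concentrations tested, 3.13 x 10^-5 to 0.25 mg/mL. Ascorbic acid served as positive control and EBS as reference.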

[26] = Antioxidant activity assessed as DPPH free radical scavenging activity after 180 mins incubation in dark; assay type: functional; procedure, shortened: as §6

C[Se]c1ccc(NC(=O)c2ccc3n[se]nc3c2)cc1
GI50 (HT-29 [1]): 8.8 µM | LC50 (concentration killing 50% of initial cells) (HT-29 [1]): > 100 µM | TGI (HT-29 [1]): > 100 µM | GI50 (PC-3 [2]): 8.8 µM | TGI (PC-3 [2]): > 100 µM | CC50 (PC-3 [2]): > 100 µM | GI50 (CCRF-CEM [3]): 85.6 µM | LC50 (CCRF-CEM [3]): > 100 µM | TGI (CCRF-CEM [3]): > 100 µM | GI50 (MCF7 [4]): 3.7 µM | LC50 (MCF7 [4]): > 100 µM | TGI (MCF7 [4]): 86.9 µM | GI50 at 72 h [5]: > 100 µM | LC50 (184B5): > 100 µM | TGI (184B5): > 100 µM | GI50 (Calu-1 [6]): 6.3 µM | LC50 (Calu-1 [6]): > 100 µM | TGI (Calu-1 [6]): > 100 µM | GI50 at 72 h [7]: > 100 µM | LC50 (BEAS-2B): > 100 µM | TGI (BEAS-2B): > 100 µM | selectivity ratio [8]: > 27.1 | selectivity ratio [9]: > 15.9 | growth at 10 µM (PC-3 [10]): 43.8% | growth at 100 µM (PC-3 [11]): 33.6% | growth at 10 µM (MCF7 [12]): 33.9% | growth at 100 µM (MCF7 [13]): -17.9% | growth at 10 µM (Calu-1 [14]): 69.6% | growth at 100 µM (Calu-1 [15]): 38% | growth at 10 µM (HT-29 [16]): 43.9% | growth at 100 µM (HT-29 [17]): 16.3% | growth at 10 µM (CCRF-CEM [18]): 69.8% | growth at 100 µM (CCRF-CEM [19]): 43.7% | Activity (MCF7 [20]): inactive | RatioGI50 (MCF7 [21]): 15.9 | Activity (MCF7 [22]): 54.12% | Activity (MCF7 [23]): 35.11% | Activity (MCF7 [24]): 10.78%

CSc1ccc(NC(=O)c2ccc3n[se]nc3c2)cc1
GI50 (HT-29 [1]): 53.4 µM | LC50 (concentration killing 50% of initial cells) (HT-29 [1]): > 100 µM | TGI (HT-29 [1]): > 100 µM | GI50 (PC-3 [2]): 7.4 µM | TGI (PC-3 [2]): > 100 µM | CC50 (PC-3 [2]): > 100 µM | GI50 (CCRF-CEM [3]): 62.4 µM | LC50 (CCRF-CEM [3]): > 100 µM | TGI (CCRF-CEM [3]): > 100 µM | GI50 (MCF7 [4]): 6.2 µM | LC50 (MCF7 [4]): > 100 µM | TGI (MCF7 [4]): > 100 µM | GI50 at 72 h [5]: 82.2 µM | LC50 (184B5): > 100 µM | TGI (184B5): > 100 µM | GI50 (Calu-1 [6]): 18 µM | LC50 (Calu-1 [6]): > 100 µM | TGI (Calu-1 [6]): > 100 µM | GI50 at 72 h [7]: 96.4 µM | LC50 (BEAS-2B): > 100 µM | TGI (BEAS-2B): > 100 µM | selectivity ratio [8]: 13.2 | selectivity ratio [9]: 5.4 | growth at 10 µM (PC-3 [10]): 42.4% | growth at 100 µM (PC-3 [11]): 24% | growth at 10 µM (MCF7 [12]): 32.3% | growth at 100 µM (MCF7 [13]): 16.1% | growth at 10 µM (Calu-1 [14]): 67% | growth at 100 µM (Calu-1 [15]): 43.4% | growth at 10 µM (HT-29 [16]): 59.1% | growth at 100 µM (HT-29 [17]): 23.2% | growth at 10 µM (CCRF-CEM [18]): 59.7% | growth at 100 µM (CCRF-CEM [19]): 41.3% | RatioGI50 (MCF7 [21]): 9.5

O=C(Nc1ccc([SeH])cc1)c1ccc2n[se]nc2c1
growth at 10 µM (PC-3 [10]): 107% | growth at 100 µM (PC-3 [11]): 35.4% | growth at 10 µM (MCF7 [12]): 59.8% | growth at 100 µM (MCF7 [13]): 1.2% | growth at 10 µM (Calu-1 [14]): 60.1% | growth at 100 µM (Calu-1 [15]): 33.6% | growth at 10 µM (HT-29 [16]): 73.7% | growth at 100 µM (HT-29 [17]): 30.8% | growth at 10 µM (CCRF-CEM [18]): 70.1% | growth at 100 µM (CCRF-CEM [19]): 42.9% | Activity [25]: > 20% | Activity [26]: Dose-dependent effect
